Test results published in article PMC4176373 (Nucleic Acids Research, 2014).

Tests used:
[1] = molecular target: T1, CeDcpS (Caenorhabditis elegans, UniProt G5EFS4); details: pH 7.6, 20°C; cited from earlier work
T1 sequence (G5EFS4 1-311): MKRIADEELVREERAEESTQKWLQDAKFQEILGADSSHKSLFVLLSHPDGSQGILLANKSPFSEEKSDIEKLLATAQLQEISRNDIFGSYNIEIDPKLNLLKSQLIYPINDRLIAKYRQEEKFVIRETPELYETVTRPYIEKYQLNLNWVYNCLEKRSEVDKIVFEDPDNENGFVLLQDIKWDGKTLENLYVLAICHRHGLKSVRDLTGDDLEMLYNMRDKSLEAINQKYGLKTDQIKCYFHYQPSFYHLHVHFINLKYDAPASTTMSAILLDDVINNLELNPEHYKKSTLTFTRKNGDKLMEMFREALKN

[2] = molecular target: T2, hDcpS (Homo sapiens, UniProt Q96C86); details: pH 7.6, 20°C; cited from earlier work
T2 sequence (Q96C86 1-337): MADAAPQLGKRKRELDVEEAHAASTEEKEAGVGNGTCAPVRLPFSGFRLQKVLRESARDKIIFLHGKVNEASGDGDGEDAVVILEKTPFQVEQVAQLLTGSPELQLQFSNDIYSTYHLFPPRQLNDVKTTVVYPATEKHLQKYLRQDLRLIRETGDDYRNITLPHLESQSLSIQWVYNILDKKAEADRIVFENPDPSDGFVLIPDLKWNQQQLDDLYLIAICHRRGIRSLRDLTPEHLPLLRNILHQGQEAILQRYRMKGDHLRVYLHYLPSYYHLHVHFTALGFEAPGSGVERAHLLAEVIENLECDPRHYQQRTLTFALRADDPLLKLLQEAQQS

[3] = test system: human immature dendritic cells (hiDCs); test: Luciferase expression from 5′-capped mRNAs in dendritic cells; assay type: cell-based; details: luciferase mRNA capped with the analog, electroporated into hiDCs
How it was run: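 Luciferase mRNA made by T7 in vitro transcription with the cap dinucleotide added co-transcriptionally; plasmid DNA digested and RNA purified. Capped mRNA electroporated into human immature dendritic cells. Luciferase activity read at 2, 4, 8, 24, 48 and 72 h, in duplicate, and normalised to cell number. Time of maximal expression derived by spline interpolation of the time course.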

[4] = molecular target: mouse eIF4E(28–217) (Mus musculus, UniProt P63073); details: 50 mM HEPES/KOH (pH 7.2), 100 mM KCl, 20°C; cited from earlier work
[5] = molecular target: T2, hDcpS; test: HPLC-based assay of DcpS-mediated hydrolysis, Assay 2; assay type: biochemical; details: DcpS 200 nM, cap analog 15 μM, pH 7.6, 20 °C
[6] = molecular target: T1, CeDcpS; test: HPLC-based assay of DcpS-mediated hydrolysis, Assay 2; assay type: biochemical; details: DcpS 200 nM, cap analog 15 μM, pH 7.6, 20 °C
How it was run: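 Substrate at 15 µM sits 10 min at 20°C in 50 mM Tris HCl, 200 mM KCl, 0.5 mM EDTA, 1 mM DTT (final pH 7.6) before enzyme is added to 0.2 μM. Aliquots are heat-stopped at 97°C for 2.5 min at 10 and 90 min. Analysis is RP HPLC (methanol 0–30% in 0.1 M KH₂PO₄), reading A260 and fluorescence (ex 280/em 337 nm). Output is x = % substrate hydrolysed, with the substrate peak multiplied by 1.1. CeDcpS was E. coli-expressed and Ni-NTA-purified.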

[7] = Stacking measurements; assay type: physicochemical; details: 0.1 M phosphate buffer, pH 5.2, 20°C; from fluorescence intensity of 7-methylguanosine; mean ± SD
How it was run: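 Dinucleotide fluorescence intensity compared with m⁷GMP (7-methylguanosine fluorophore) in phosphate buffer, pH 5.2, at 20 °C. Stacked fraction calculated as (F_m7GMP − F_cap)/F_m7GMP, since stacking partially quenches 7-methylguanosine fluorescence. Values given as mean ± SD.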

Chain of mouse eIF4E(28–217) (P63073 28-217): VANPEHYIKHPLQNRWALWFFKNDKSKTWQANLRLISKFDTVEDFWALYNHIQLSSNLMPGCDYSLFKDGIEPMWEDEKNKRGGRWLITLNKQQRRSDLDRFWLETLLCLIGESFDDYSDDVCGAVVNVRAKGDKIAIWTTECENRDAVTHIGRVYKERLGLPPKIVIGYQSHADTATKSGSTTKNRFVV

Structure (SMILES) | KAS for CeDcpS [1] | KAS for hDcpS [2] | KAS (equilibrium association constant) for eIF4E [4] [µM⁻¹] | also measured
C[n+]1cn([C@@H]2O[C@H](COP(=O)(O)OP(=O)(O)O)[C@@H](O)[C@H]2O)c2nc(N)[nH]c(=O)c21 [m^7GDP, 7-methylguanosine diphosphate] | 97 ± 12^c μM^−1 | 114 ± 8^b μM^−1 | – | –
C[n+]1cn([C@@H]2O[C@H](COP(=O)([O-])NP(=O)(O)OP(=O)(O)OC[C@H]3O[C@@H](n4cnc5c(=O)[nH]c(N)nc54)[C@H](O)[C@@H]3O)[C@@H](O)[C@H]2O)c2nc(N)[nH]c(=O)c21.N.N [m^7GpNHppG] | 66 ± 9^c μM^−1 | 218 ± 24^d μM^−1 | – | –
CO[C@H]1[C@@H](O)[C@H]([n+]2cn(C)c3c(=O)[nH]c(N)nc32)O[C@@H]1COP(=O)([O-])OP(=O)(O)OP(=O)(O)OC[C@H]1O[C@@H](n2cnc3c(=O)[nH]c(N)nc32)[C@H](O)[C@@H]1O [m2^7,3′-OGpppG] | – | – | – | Time of max. (time point of maximal protein expression, functional RNA stability) [3]: 11.45 ± 0.07 h
CO[C@@H]1[C@H](O)[C@@H](COP(=O)(O)OP(=O)([O-])OP(=O)(O)OC[C@H]2O[C@@H](n3cnc4c(=O)[nH]c(N)nc43)[C@H](O)[C@@H]2O)O[C@H]1n1c[n+](C)c2c(O)nc(N)nc21 [m2^7,2′-OGpppG] | – | – | 10.8 ± 0.3 | –
C[n+]1cn([C@@H]2O[C@H](COP(=O)(O)OP(=O)(O)OP(=O)(O)OC[C@H]3O[C@@H](n4c[n+](C)c5c(=O)[nH]c(N)nc54)[C@H](O)[C@@H]3O)[C@@H](O)[C@H]2O)c2nc(N)[nH]c(=O)c21 [m^7Gpppm^7G] | – | – | 5.0 ± 0.2 | –
C[n+]1cn([C@@H]2O[C@H](COP(=O)(O)CP(=O)(O)OP(=O)(O)OC[C@H]3O[C@@H](n4cnc5c(=O)[nH]c(N)nc54)[C@H](O)[C@@H]3O)[C@@H](O)[C@H]2O)c2nc(N)[nH]c(=O)c21 [m^7GpCH2ppG] | 8.6 ± 0.4^c μM^−1 | 234 ± 14^e μM^−1 | – | –
C[n+]1cn([C@@H]2O[C@H](COP(=O)(O)OP(O)(=S)OP(=O)(O)OC[C@H]3O[C@@H](n4cnc5c(=O)[nH]c(N)nc54)[C@H](O)[C@@H]3O)[C@@H](O)[C@H]2O)c2nc(N)[nH]c(=O)c21 (some centres unmarked) [m^7GppSpG D1] | – | – | 45.0 ± 1.1 | Percent of cleavage, x (%) hDcpS 10 min ([5]; reaction time 10 min): 100%; Percent of cleavage, x (%) hDcpS 90 min ([5]; reaction time 90 min): 100%; Percent of cleavage, x (%) CeDcpS 10 min ([6]; reaction time 10 min): 100%; Percent of cleavage, x (%) CeDcpS 90 min ([6]; reaction time 90 min): 100%; % of stacked conformation [7]: 61.8 ± 0.7%
C[n+]1cn(C2OC(COP(=O)(O)OP(O)(=S)OP(=O)(O)OCC3OC(n4cnc5c(=O)[nH]c(N)nc54)C(O)C3O)C(O)C2O)c2nc(N)[nH]c(=O)c21 (centres unmarked) [m^7GppSpG D2] | – | – | 23.0 ± 0.4 | % of stacked conformation [7]: 60.8 ± 0.2%
